Test results from ChEMBL document CHEMBL1129275, “Synthesis and in vitro and in vivo characteristics of an iodinated analogue of the beta-adrenoceptor antagonist carazolol” (J Med Chem, 1996).

What was measured:
Oryctolagus cuniculus [1] = assay: Biodistribution pattern of [123I]- ligand was evaluated in lung of anesthetized rabbit after Intravenous injection of 50 uCi after 2 hr; format: ADME, organism-based; conditions: in vivo
In short: (§1)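 Male New Zealand white rabbits, 2.5–3.5 kg, anesthetized with 5 mg/kg xylazine plus 30 mg/kg ketamine im. Each received 50 uCi radioligand (specific activity > 5000 Ci/mmol) iv via ear vein. Animals were killed with 200 mg/kg pentobarbital im at the set time. Blood was drawn by intracardiac puncture and organs weighed. Gamma counting was decay-corrected, expressed as %ID x kg body weight/g tissue, mean ± SEM, n = 3/time point.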

Oryctolagus cuniculus [2] = assay: Cerebral biodistribution pattern of [123I]- ligand was evaluated in pituitary gland of anesthetized rabbit after Intravenous injection of 50 uCi after 6 hr; format: ADME, organism-based; conditions: in vivo
In short: (§2)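 Male New Zealand white rabbits (2.5–3.5 kg), anesthetized with xylazine 5 mg/kg plus ketamine 30 mg/kg im, given 50 µCi radioligand (specific activity >5000 Ci/mmol) iv via ear vein. Euthanized at set times by pentobarbital 200 mg/kg im, n = 3/time point. Organs removed and weighed, gamma-counted, decay/weight corrected; expressed as % ID x kg body weight/g tissue, mean ± SEM.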

Oryctolagus cuniculus [3] = assay: Biodistribution pattern of [123I]- ligand was evaluated in right ventricular muscle of anesthetized rabbit after Intravenous injection of 50 uCi after 5 min; format: ADME, organism-based, Muscle tissue; conditions: in vivo; in short: as §2
Oryctolagus cuniculus [4] = assay: Cerebral biodistribution pattern of [123I]- ligand was evaluated in frontal cortex of anesthetized rabbit after Intravenous injection of 50 uCi after 2 hr; format: ADME, organism-based; conditions: in vivo; in short: as §2
Oryctolagus cuniculus [5] = assay: Biodistribution pattern of [123I]- ligand was evaluated in left atrial muscle of anesthetized rabbit after Intravenous injection of 50 uCi after 2 hr; format: ADME, organism-based, Muscle tissue; conditions: in vivo; in short: as §1
Oryctolagus cuniculus [6] = assay: Biodistribution pattern of [123I]- ligand was evaluated in intestine of anesthetized rabbit after Intravenous injection of 50 uCi after 1 hr; format: ADME, organism-based; conditions: in vivo; in short: as §1
Oryctolagus cuniculus [7] = assay: Biodistribution pattern of [123I]- ligand was evaluated in right atrial muscle of anesthetized rabbit after Intravenous injection of 50 uCi after 30 min; format: ADME, organism-based, Muscle tissue; conditions: in vivo, 0.5 h; in short: as §2
Oryctolagus cuniculus [8] = assay: Biodistribution pattern of [123I]- ligand was evaluated in right atrial muscle of anesthetized rabbit after Intravenous injection of 50 uCi after 1 hr; format: ADME, organism-based, Muscle tissue; conditions: in vivo; in short: as §2
Oryctolagus cuniculus [9] = assay: Cerebral biodistribution pattern of [123I]- ligand was evaluated in pituitary gland of anesthetized rabbit after Intravenous injection of 50 uCi after 5 min; format: ADME, organism-based; conditions: in vivo; in short: as §2
Oryctolagus cuniculus [10] = assay: Biodistribution pattern of [123I]- ligand was evaluated in lung of anesthetized rabbit after Intravenous injection of 50 uCi after 24 hr; format: ADME, organism-based; conditions: in vivo; in short: as §1
Oryctolagus cuniculus [11] = assay: Biodistribution pattern of [123I]- ligand was evaluated in kidney of anesthetized rabbit after Intravenous injection of 50 uCi after 4 hr; format: ADME, organism-based; conditions: in vivo; in short: as §1
Oryctolagus cuniculus [12] = assay: Biodistribution pattern of [123I]- ligand was evaluated in kidney of anesthetized rabbit after Intravenous injection of 50 uCi after 30 min; format: ADME, organism-based; conditions: in vivo, 0.5 h; in short: as §1
Oryctolagus cuniculus [13] = assay: Cerebral biodistribution pattern of [123I]- ligand was evaluated in hypothalamus of anesthetized rabbit after Intravenous injection of 50 uCi after 5 min; format: ADME, organism-based; conditions: in vivo; in short: as §2
Oryctolagus cuniculus [14] = assay: Biodistribution pattern of [123I]- ligand was evaluated in blood of anesthetized rabbit after Intravenous injection of 50 uCi after 24 hr; format: ADME, organism-based; conditions: in vivo; in short: as §1
Oryctolagus cuniculus [15] = assay: Biodistribution pattern of [123I]- ligand was evaluated in intestine of anesthetized rabbit after Intravenous injection of 50 uCi after 24 hr; format: ADME, organism-based; conditions: in vivo; in short: as §1
Oryctolagus cuniculus [16] = assay: Biodistribution pattern of [123I]- ligand was evaluated in blood of anesthetized rabbit after Intravenous injection of 50 uCi after 2 hr; format: ADME, organism-based; conditions: in vivo; in short: as §1
Oryctolagus cuniculus [17] = assay: Biodistribution pattern of [123I]- ligand was evaluated in left atrial muscle of anesthetized rabbit after Intravenous injection of 50 uCi after 4 hr; format: ADME, organism-based, Muscle tissue; conditions: in vivo; in short: as §1
Oryctolagus cuniculus [18] = assay: Cerebral biodistribution pattern of [123I]- ligand was evaluated in striatum of anesthetized rabbit after Intravenous injection of 50 uCi after 2 hr; format: ADME, organism-based; conditions: in vivo; in short: as §2
Oryctolagus cuniculus [19] = assay: Biodistribution pattern of [123I]- ligand was evaluated in fat of anesthetized rabbit after Intravenous injection of 50 uCi after 1 hr; format: ADME, organism-based, Adipose tissue; conditions: in vivo; in short: as §1
Oryctolagus cuniculus [20] = assay: Cerebral biodistribution pattern of [123I]- ligand was evaluated in cerebellum of anesthetized rabbit after Intravenous injection of 50 uCi after 30 min; format: ADME, organism-based; conditions: in vivo, 0.5 h; in short: as §2
Oryctolagus cuniculus [21] = assay: […] biodistribution pattern of [123I]- ligand was evaluated in kidney of anesthetized rabbit after Intravenous injection of 50 uCi after 24 hr; format: ADME, organism-based; conditions: in vivo; in short: as §2
Oryctolagus cuniculus [22] = assay: Biodistribution pattern of [123I]- ligand was evaluated in liver of anesthetized rabbit after Intravenous injection of 50 uCi after 4 hr; format: ADME, organism-based; conditions: in vivo; in short: as §1
Oryctolagus cuniculus [23] = assay: Biodistribution pattern of [123I]- ligand was evaluated in kidney of anesthetized rabbit after Intravenous injection of 50 uCi after 5 min; format: ADME, organism-based; conditions: in vivo; in short: as §1
Oryctolagus cuniculus [24] = assay: Biodistribution pattern of [123I]- ligand was evaluated in muscle of anesthetized rabbit after Intravenous injection of 50 uCi after 6 hr; format: ADME, organism-based, Muscle tissue; conditions: in vivo; in short: as §2
Oryctolagus cuniculus [25] = assay: Cerebral biodistribution pattern of [123I]- ligand was evaluated in hypothalamus of anesthetized rabbit after Intravenous injection of 50 uCi after 2 hr; format: ADME, organism-based; conditions: in vivo; in short: as §2
Oryctolagus cuniculus [26] = assay: Biodistribution pattern of [123I]- ligand was evaluated in intestine of anesthetized rabbit after Intravenous injection of 50 uCi after 5 min; format: ADME, organism-based; conditions: in vivo; in short: as §1
Oryctolagus cuniculus [27] = assay: Cerebral biodistribution pattern of [123I]- ligand was evaluated in cerebellum of anesthetized rabbit after Intravenous injection of 50 uCi after 2 hr; format: ADME, organism-based; conditions: in vivo; in short: as §2
Oryctolagus cuniculus [28] = assay: Biodistribution pattern of [123I]- ligand was evaluated in left ventricular muscle of anesthetized rabbit after Intravenous injection of 50 uCi after 24 hr; format: ADME, organism-based, Muscle tissue; conditions: in vivo; in short: as §1
Oryctolagus cuniculus [29] = assay: Biodistribution pattern of [123I]- ligand was evaluated in blood of anesthetized rabbit after Intravenous injection of 50 uCi after 30 min; format: ADME, organism-based; conditions: in vivo, 0.5 h; in short: as §1
Oryctolagus cuniculus [30] = assay: Biodistribution pattern of [123I]- ligand was evaluated in muscle of anesthetized rabbit after Intravenous injection of 50 uCi after 2 hr; format: ADME, organism-based, Muscle tissue; conditions: in vivo; in short: as §1
Oryctolagus cuniculus [31] = assay: Biodistribution pattern of [123I]- ligand was evaluated in lung of anesthetized rabbit after Intravenous injection of 50 uCi after 5 min; format: ADME, organism-based; conditions: in vivo; in short: as §1
Oryctolagus cuniculus [32] = assay: Biodistribution pattern of [123I]- ligand was evaluated in liver of anesthetized rabbit after Intravenous injection of 50 uCi after 5 min; format: ADME, organism-based; conditions: in vivo; in short: as §1
Oryctolagus cuniculus [33] = assay: Biodistribution pattern of [123I]- ligand was evaluated in spleen of anesthetized rabbit after Intravenous injection of 50 uCi after 2 hr; format: ADME, organism-based; conditions: in vivo; in short: as §2
Oryctolagus cuniculus [34] = assay: Cerebral biodistribution pattern of [123I]- ligand was evaluated in hypothalamus of anesthetized rabbit after Intravenous injection of 50 uCi after 30 min; format: ADME, organism-based; conditions: in vivo, 0.5 h; in short: as §2
Oryctolagus cuniculus [35] = assay: Biodistribution pattern of [123I]- ligand was evaluated in left ventricular muscle of anesthetized rabbit after Intravenous injection of 50 uCi after 1 hr; format: ADME, organism-based, Muscle tissue; conditions: in vivo; in short: as §1
Oryctolagus cuniculus [36] = assay: Biodistribution pattern of [123I]- ligand was evaluated in left ventricular muscle of anesthetized rabbit after Intravenous injection of 50 uCi after 2 hr; format: ADME, organism-based, Muscle tissue; conditions: in vivo; in short: as §1
Oryctolagus cuniculus [37] = assay: Biodistribution pattern of [123I]- ligand was evaluated in fat of anesthetized rabbit after Intravenous injection of 50 uCi after 6 hr; format: ADME, organism-based, Adipose tissue; conditions: in vivo; in short: as §1
Oryctolagus cuniculus [38] = assay: Biodistribution pattern of [123I]- ligand was evaluated in lung of anesthetized rabbit after Intravenous injection of 50 uCi after 1 hr; format: ADME, organism-based; conditions: in vivo; in short: as §1

ID x kg of body weight/g of tissue (Oryctolagus cuniculus [1]): 1.29%
ID x kg of body weight/g of tissue (Oryctolagus cuniculus [2]): 0.06%
ID x kg of body weight/g of tissue (Oryctolagus cuniculus [3]): 0.43%
ID x kg of body weight/g of tissue (Oryctolagus cuniculus [4]): 0.09%
ID x kg of body weight/g of tissue (Oryctolagus cuniculus [5]): 0.17%
ID x kg of body weight/g of tissue (Oryctolagus cuniculus [6]): 0.1%
ID x kg of body weight/g of tissue (Oryctolagus cuniculus [7]): 0.15%
ID x kg of body weight/g of tissue (Oryctolagus cuniculus [8]): < 0.13%
ID x kg of body weight/g of tissue (Oryctolagus cuniculus [9]): 0.5%
ID x kg of body weight/g of tissue (Oryctolagus cuniculus [10]): 0.18%
ID x kg of body weight/g of tissue (Oryctolagus cuniculus [11]): 0.05%
ID x kg of body weight/g of tissue (Oryctolagus cuniculus [12]): < 0.29%
ID x kg of body weight/g of tissue (Oryctolagus cuniculus [13]): 0.25%
ID x kg of body weight/g of tissue (Oryctolagus cuniculus [14]): 0.01%
ID x kg of body weight/g of tissue (Oryctolagus cuniculus [15]): 0.02%
ID x kg of body weight/g of tissue (Oryctolagus cuniculus [16]): 0.01%
ID x kg of body weight/g of tissue (Oryctolagus cuniculus [17]): 0.11%
ID x kg of body weight/g of tissue (Oryctolagus cuniculus [18]): 0.07%
ID x kg of body weight/g of tissue (Oryctolagus cuniculus [19]): 0.06%
ID x kg of body weight/g of tissue (Oryctolagus cuniculus [20]): < 0.15%
ID x kg of body weight/g of tissue (Oryctolagus cuniculus [21]): 0.02%
ID x kg of body weight/g of tissue (Oryctolagus cuniculus [22]): 0.04%
ID x kg of body weight/g of tissue (Oryctolagus cuniculus [23]): 0.92%
ID x kg of body weight/g of tissue (Oryctolagus cuniculus [24]): 0.04%
ID x kg of body weight/g of tissue (Oryctolagus cuniculus [25]): 0.05%
ID x kg of body weight/g of tissue (Oryctolagus cuniculus [26]): 0.16%
ID x kg of body weight/g of tissue (Oryctolagus cuniculus [27]): 0.15%
ID x kg of body weight/g of tissue (Oryctolagus cuniculus [28]): 0.02%
ID x kg of body weight/g of tissue (Oryctolagus cuniculus [29]): 0.02%
ID x kg of body weight/g of tissue (Oryctolagus cuniculus [30]): 0.05%
ID x kg of body weight/g of tissue (Oryctolagus cuniculus [31]): 5.75%
ID x kg of body weight/g of tissue (Oryctolagus cuniculus [32]): 0.14%
ID x kg of body weight/g of tissue (Oryctolagus cuniculus [33]): 0.22%
ID x kg of body weight/g of tissue (Oryctolagus cuniculus [34]): 0.09%
ID x kg of body weight/g of tissue (Oryctolagus cuniculus [35]): 0.2%
ID x kg of body weight/g of tissue (Oryctolagus cuniculus [36]): 0.2%
ID x kg of body weight/g of tissue (Oryctolagus cuniculus [37]): 0.02%
ID x kg of body weight/g of tissue (Oryctolagus cuniculus [38]): 1.43%
Compound: CC(C)(/C=C/I)NC[C@H](O)COc1cccc2[nH]c3ccccc3c12
